# Compounds with a hit are over-represented: about 2.5% of the library has one in this group of screens.
# ABHD4 inh: ABHD4 (mouse) inhibition, primary FP screen; Q8VD66; purified mABHD4, FP-Rh probe fluorescence polarization; inhibition, % at 8.92 µM; hit rate 0.54% among 370,000; AID 720543;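 active = inhibition exceeding the mean over every tested compound plus 3 SD, cut at about 30% in these data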;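 note: 0% = plate median of compound wells and 100% = S159A mutant with DMSO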
#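 Assay system: wild-type mouse ABHD4 protein; compound: single nominal dose of 8.92 µM, 0.89% DMSO final; schedule: 45 min + 60 min at 25 °C; measured by: FP readout, ex 525 nm / em 598 nm; evaluation: % inhibition of FP-Rh probe binding versus controls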
# HTRA1 inhibitor: inhibitors of human serine peptidase HTRA1; Q92743; recombinant HTRA1, FP-rhodamine activity-based probe, fluorescence polarization; inhibition, % at 5.96 µM; hit rate 0.5% among 340,000; AID 504803; in the data active = inhibition above about 36%;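 note: 0% = enzyme with DMSO and 100% = wells lacking enzyme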
# SIAE inh: inhibitors of human sialic acid acetylesterase SIAE. SIAE FP-Rh probe binding, fluorescence polarization. hit rate 0.69% among 370,000. inhibition, % at 9.66 µM. AID 1053197;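 active = inhibition above a cutoff: mean of compounds within the control limits plus 3 SD of those, cut at about 17% in these data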;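 note: 0% = plate median of compound wells and 100% = probe without SIAE protein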
# Target sequence (Q9HAT2 whole entry, looked up): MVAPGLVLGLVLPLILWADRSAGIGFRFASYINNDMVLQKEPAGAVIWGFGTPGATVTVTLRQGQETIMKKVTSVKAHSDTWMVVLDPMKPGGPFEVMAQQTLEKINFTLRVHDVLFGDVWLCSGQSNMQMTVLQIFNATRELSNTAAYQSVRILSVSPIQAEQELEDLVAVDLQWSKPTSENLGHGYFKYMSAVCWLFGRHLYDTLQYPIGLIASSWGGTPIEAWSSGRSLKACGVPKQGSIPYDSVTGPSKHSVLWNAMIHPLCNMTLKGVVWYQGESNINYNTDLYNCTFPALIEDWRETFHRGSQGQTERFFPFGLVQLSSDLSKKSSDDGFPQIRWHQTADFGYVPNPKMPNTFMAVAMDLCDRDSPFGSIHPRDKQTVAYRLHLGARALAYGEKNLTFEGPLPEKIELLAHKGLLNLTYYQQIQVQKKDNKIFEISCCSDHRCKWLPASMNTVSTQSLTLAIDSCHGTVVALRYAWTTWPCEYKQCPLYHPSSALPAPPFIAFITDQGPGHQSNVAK
# PRMT1 inh: inhibitors of human PRMT1 | Q99873 | recombinant PRMT1, activity-based probe fluorescence polarization | inhibition, % at 2.79 µM | hit rate 1.3% among 370,000;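 active = inhibition above about 21% made by adding two undisclosed values, limit read from the data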
# TCR-CD3 inh: inhibitors of human TCR-CD3 interaction; TAMRA-labeled TCR probe fluorescence, biochemical; inhibition, % at 9.4 µM; hit rate 0.37% among 360,000; AID 651800;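 note: recombinant mutant TCR 2C K166C tagged with TAMRA read by polarization; 0% = receptor in buffer alone and 100% = receptor with positive control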
# BSA TAMRA ctr: BSA probe counter-screen for TCR-CD3 inhibitors; TAMRA-labeled BSA probe fluorescence counterscreen; AID 652035; hit rate 10% among 1,200; shares compounds with TCR-CD3 inh; inhibition, % at 9.4 µM; in the data active = inhibition above about 23%;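 note: 0% = buffer low control and 100% = reference high control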
# TCR-CD3 conf: confirmation of human TCR-CD3 interaction inhibitors. shares compounds with TCR-CD3 inh. TAMRA-labeled TCR probe fluorescence binding assay. inhibition, % at 9.4 µM. hit rate 48% among 1,200. AID 652036
# PRMT1 confirm: PRMT1 (human) inhibition, FP confirmation; shares compounds with PRMT1 inh; recombinant His-PRMT1, activity-based probe fluorescence polarization; inhibition, % at 2.79 µM; hit rate 42% among 3,300;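 active = mean inhibition across replicates above the hit cutoff derived for the earlier primary screen, cut at about 22% in these data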
# mABHD4 conf: ABHD4 (mouse) inhibition, FP confirmation | shares compounds with ABHD4 inh | purified mABHD4, FP-Rh probe fluorescence polarization | inhibition, % at 8.92 µM | hit rate 55% among 1,800;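 active = mean inhibition across replicates above the hit cutoff set in the primary screen, cut at about 30% in these data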;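 note: 0% = wild-type ABHD4 with DMSO and 100% = catalytically dead S159A mutant with DMSO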
# * hit, by the source's call; x = no result given. Cut-off read from the data, not from the text of the source, unless noted: active = inhibition above about 19%; inactive = the rest.
SMILES,ABHD4 inh,HTRA1 inhibitor,SIAE inh,PRMT1 inh,TCR-CD3 inh,BSA TAMRA ctr,TCR-CD3 conf,PRMT1 confirm,others
O=[n+]1c2c(n([O-])c3cc(F)c(N4CCCC4)cc31)CCC2,9,4,-9,35*,25*,29*,28*,47*,
CN(C)[C@H]1CCN(c2ccc3c(c2)O[C@H]2CCN(C2)S3(=O)=O)C1,-3,x,1,1,x,x,x,x,
Oc1ccc(/C=N/n2c(COc3ccccc3)n[nH]c2=S)cc1O,36*,25,2,3,32*,-14,22*,x,mABHD4 conf=23
Nc1ncnc2oc(-c3ccco3)c(-c3ccco3)c12,34*,23,36*,61*,58*,-5,27*,x,mABHD4 conf=4
CC(=O)OCCNc1cc(N2CCN(C)CC2)c2noc3c2c1C(=O)c1ccccc1-3,32*,25,16,3,24*,11,11,x,mABHD4 conf=1
O=c1cc(Br)c(O)c(Br)cc1Br,31*,14,3,35*,21*,-2,5,39*,mABHD4 conf=18
O=C(CSc1nc2ccccc2c(=O)[nH]1)Nc1ccc(C(=O)O)cc1,-8,-1,-7,-3,3,x,x,x,
O=C(N/N=C/c1sc(=O)[nH]c1-[n+]1ccc2ccccc2c1)c1ccccc1[O-],16,35,11,95*,33*,-9,24*,3,
CSCCC(=O)N1C(C)CCCC1C(=O)O (stereo not given),3,1,1,0,-4,x,x,x,
O=C(O)c1ccccc1C1=Nc2ccc(O)cc2Oc2cc(O)ccc21,30*,17,13,47*,34*,57*,47*,65*,mABHD4 conf=61*
Cc1nc(S/C(=C\c2ccc(-c3ccc(C(=O)O)c(Cl)c3)o2)C(=O)O)n[nH]1,39*,6,4,33*,65*,2,67*,39*,mABHD4 conf=54*
COc1ccccc1NC(=S)NCc1ccccc1,-2,6,11,-4,-4,x,x,x,
O=C(Nc1ccc(F)cc1F)C1CCCN1S(=O)(=O)c1cccnc1 (stereo not given),1,x,-1,4,x,x,x,x,
Cc1cc(C)cc(C(=O)OCCN2CCN(C3CN(Cc4cn(Cc5ccccc5F)nn4)S(=O)(=O)C3)CC2)c1 (stereo not given),-3,x,-1,-1,x,x,x,x,
O=C(OCc1cn(Cc2c(F)cccc2F)nn1)N1CCCC1,8,x,4,1,x,x,x,x,
O=C(NCc1cccs1)C1CC(=O)N(Cc2ccccc2)C1 (stereo not given),-4,5,3,10,8,x,x,x,
CC1=C(C(=O)N2CCCCCC2)CC(CC(=O)NC(c2ccccc2)c2ccccc2)C(=O)N1CCC1=CCCCC1 (stereo not given),4,x,-5,3,-1,x,x,x,
Cc1csc(N/N=C/c2ccccc2F)n1,15,4,1,20,-42,x,x,x,
NC1=NC(=O)/C(=C\c2ccco2)S1,31*,18,13,63*,23*,-5,17,x,mABHD4 conf=12
COc1ccc(NC(=O)c2cc(C3CCCCN3S(=O)(=O)c3cccs3)on2)c(C)c1 (stereo not given),-7,x,6,-5,6,x,x,x,
COC(=O)C1C(O)=C(C=Nc2ccc(N)cc2)C(=O)CC1(C)C (stereo not given),38*,27,16,3,26*,-5,1,x,mABHD4 conf=5
NC(=O)c1sc2nc3c(c(-c4ccco4)c2c1N)CCC3,30*,26,3,47*,19*,4,3,4,mABHD4 conf=8
CCN(CC)CCSc1nc(O)c(Cc2ccccc2)c(=O)n1-c1ccccc1,10,-3,4,20,-8,x,x,x,
O=[n+]1c2c(n([O-])c3cc(F)c(N4CCCC4)cc31)CCCC2,3,-2,-2,46*,23*,30*,28*,48*,
NC(=O)C1CCN(C(=O)CCC(=O)c2ccc(Br)cc2)CC1,-9,-6,-4,-4,0,x,x,x,

# Screening results as filed in PubChem.
